The species named for test [1] is Homo sapiens. The experiment in a line: Effective concentration required to increase the oxidation of lactate in cellular assay using Human Skin Fibroblasts. It is filed as functional. The essentials: (§1)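 Human fibroblasts harvested with trypsin 2-4 days post-confluence and assayed in suspension ((3.5-5) × 10^5 cells per tube) with test compound or solvent control. Equilibrated at 37 °C, then started with DMEM-S containing 25 µM lactate and 0.2 µCi/mL d,l-[1-14C]lactate. Gassed with 95% O2/5% CO2 and shaken 25 min at 37 °C. Stopped with TCA; released 14CO2 trapped and counted by scintillation. EC50 ± standard error.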

Test [2] addresses Pyruvate dehydrogenase kinase (Rattus norvegicus, UniProt Q63065+A6IPZ9+Q64536+O54937). Nature of the test: Inhibitory activity tested against Pyruvate Dehydrogenase Kinase (PDHK) receptor from rats. It is filed as protein assay. The essentials:
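Commercial PDH complex used as the kinase-containing preparation. PDHK inhibition read spectrophotometrically as NADH production at 340 nm, measured with and without ATP. IC50 ± standard error, from purified substances.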

Test [3] relates to Rattus norvegicus. Nature of the test: In vivo %control of lactate in normal Sprague-Dawley rats after 2 hr at a dose of 10 umol/Kg. It is filed as functional. In short, it runs like this:
(§2)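 Male Sprague-Dawley rats, about 200 g, randomly assigned to groups (n = 6/group) and fasted 24 h. Single oral dose of compound in 0.5% carboxymethylcellulose/0.2% Tween-80 (1 mL/100 g), or vehicle alone. Blood taken 2 h post-dose into heparin/fluoride tubes; lactate measured on a biochemistry analyzer. Expressed as percent of vehicle control; groups compared by two-tailed unpaired t-test.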

The subject of test [4] is Rattus norvegicus. The experiment in a line: In vivo %control of lactate in normal Sprague-Dawley rats after 2 hr at a dose of 100 umol/Kg. It is filed as functional. In short, it runs like this: as §2
Test [5] has as its system Rattus norvegicus. Nature of the test: In vivo %control of lactate in normal Sprague-Dawley rats after 2 hr at a dose of 30 umol/Kg. In kind it is functional. In short, it runs like this:
as §2

Test [6] concerns Rattus norvegicus. The experiment in a line: In vivo %control of lactate in normal Sprague-Dawley rats after 2 hr at a dose of 100 umol/Kg; Not active. In kind it is functional, organism-based. In short, it runs like this:
as §2

Test [7] concerns Rattus norvegicus. The experiment in a line: In vivo %control of lactate in normal Sprague-Dawley rats after 2 hr at a dose of 30 umol/Kg; not active. It is filed as functional, organism-based. In short, it runs like this:
as §2

Test [8] concerns Rattus norvegicus. The experiment in a line: In vivo %control of lactate in normal Sprague-Dawley rats after 2 hr at a dose of 300 umol/Kg. It is filed as functional. In short, it runs like this:
as §2

The subject of test [9] is Rattus norvegicus. The experiment in a line: In vivo %control of lactate in normal Sprague-Dawley rats after 2 hr at a dose of 1 umol/Kg. In kind it is functional. The essentials:
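Male Sprague-Dawley rats, about 200 g, randomly assigned to groups (n = 6/group), fasted 24 h, then given compound orally in 0.5% carboxymethylcellulose with 0.2% Tween-80 (1 mL/100 g body weight) or vehicle alone. Blood drawn 2 h post-dose into heparin/fluoride tubes. Lactate measured on a dual-channel biochemistry analyzer and expressed as percent of vehicle control. Unpaired two-tailed t-test.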

Test [10] is filed under the species Homo sapiens. Nature of the test: Effective concentration required to increase the oxidation of lactate in cellular assay using Human Skin Fibroblasts; Inactive. It is filed as functional. The essentials:
as §1

Test [11] relates to Rattus norvegicus. The experiment in a line: In vivo %control of lactate in normal Sprague-Dawley rats after 2 hr at a dose of 3 umol/Kg. It is filed as functional. The essentials:
as §2

Test [12] has as its system Rattus norvegicus. The experiment in a line: In vivo %control of lactate in normal Sprague-Dawley rats after 2 hr at a dose of 30 umol/Kg; Not active. In kind it is functional, organism-based. The essentials:
as §2

The source of these data is ChEMBL document CHEMBL1133665, “Secondary amides of (R)-3,3,3-trifluoro-2-hydroxy-2-methylpropionic acid as inhibitors of pyruvate dehydrogenase kinase” (J Med Chem, 2000).

Activity calls are given as the source filed them. The calls are words filed in the database; no cut-off is given here.

The compound `C[C@@H]1CN(C(=O)[C@@](C)(O)C(F)(F)F)CCN1C(=O)c1ccc(C#N)cc1` registered an EC50 in test [1] of 0.25 µM. Further, the IC50 in test [2] turned out to be 0.079 µM. For the same compound, the figures for the Control in test [3], in test [4] and in test [5] were 90%, 67% and 60%, respectively.

On to `C[C@@H]1CN(C(=O)[C@@](C)(O)C(F)(F)F)CCN1C(=O)c1cccc2ccccc12`, for which the IC50 in [2] worked out at 0.07 µM. Also, the NA result in test [6] was “inactive”.

`C[C@@H]1CN(C(=O)[C@@](C)(O)C(F)(F)F)[C@@H](C)CN1Cc1ccccc1`: in test [2], the IC50 is 0.082 µM. Besides, in [7], the NA entry is “inactive”.

In the case of `COc1cc(C(=O)N2CCN(C(=O)[C@@](C)(O)C(F)(F)F)C[C@H]2C)cc(OC)c1OC`, the EC50 in test [1] stood at 0.159 µM. The same compound gave an IC50 in test [2] of 0.04 µM. The Control in [5] was determined as 71%; in test [8], 60%.

`O=C([O-])C(Cl)Cl.[Na+]` [SODIUM DICHLOROACETATE]: the IC50 in test [2] is > 1000 µM. In addition, the Control in [9] was 70%.

For the compound `CC(C)(C)C(=O)N1CCC(Cc2ccccc2)CC1`, the IA result in [10] was “inactive”. The compound also gave an IC50 in [2] of 282 µM.

As for `CC(=O)N1CCC(Cc2ccccc2)CC1`, in test [10], the IA entry was “inactive”. This compound also had an IC50 in test [2] of 74 µM.

Turning to `C[C@@](O)(C(=O)N1CCN(c2ccccn2)CC1)C(F)(F)F`, the EC50 in test [1] worked out at 13 µM. The half-inhibitory concentration (IC50) in test [2] was found to be 3.37 µM. The compound also returned a Control in [8] of 68%.

With `C[C@@H]1CN(C(=O)[C@@](C)(O)C(F)(F)F)[C@@H](C)CN1C(=O)c1ccc(C#N)cc1`, it took 0.057 µM to reach a half-maximal effect in test [1] (EC50). In test [2], this compound returned an IC50 of 0.016 µM. For the same compound, the Control in [9] is listed as 87%; in test [3] it was 74%; in [11], 90%.

On to `CNC(=O)N1CCC(Cc2ccccc2)CC1`, for which the IA result in [10] was “inactive”. For the same compound, in [2], the IC50 came to 22.4 µM.

In turn, `C[C@@](O)(C(=O)N1CCN(c2ccccc2)CC1)C(F)(F)F` yielded an EC50 in test [1] of 25.2 µM. Also, the IC50 in test [2] worked out at 4.16 µM. In [8], the Control amounted to 68%.

In the case of `C[C@@H]1CN(C(=O)[C@@](C)(O)C(F)(F)F)CCN1S(=O)(=O)c1cccc2ccccc12`, in test [2], the IC50 was 0.025 µM. For the same compound, the NA entry in [12] is “inactive”.

For orientation: EC50 means the concentration needed to bring the measured effect to its halfway point. The low end stands for an effect from little substance, the high end for a need for much substance. What is called IC50 is the concentration that gives 50% inhibition. A low value points to higher potency.
